# Experimental data pooled from the literature.
# Each line is one published result; the experiments were not run side by side.
# LRRK2 G2019S: Leucine-rich repeat serine/threonine-protein kinase 2 (LRRK2, Homo sapiens, UniProt Q5S007, G2019S)
# LRRK2: Leucine-rich repeat serine/threonine-protein kinase 2 (LRRK2, Homo sapiens, UniProt Q5S007)
SMILES,target,assay,setting,remaining binding [%]
CNCc1ccccc1-c1csc([C@@H](C)Nc2nc(C)nc3cc(OC)c(OC)cc23)c1,LRRK2 G2019S,"cell-free assay, competition with immobilised ligand",1 µM,72
F[C@@H]1CCN(c2nccc(-c3cnn4ncccc34)n2)C1,LRRK2,binding,1 µM,100
Nc1ncc2c(n1)-c1c([nH]c3ccc(C#CC4CC4)cc13)CCCC2,LRRK2 G2019S,"binding, competition with immobilised ligand",1 µM,83
C=CC(=O)N1CCC(C(=O)NCC(=O)N2CCN(c3nc(-c4cnc(N)nc4C(F)F)nc(N4CCOCC4)n3)CC2)CC1,LRRK2,"binding, competition with immobilised ligand",1 µM,63
CN(CCCC(F)(F)F)c1nccc(-c2cnn3ncccc23)n1,LRRK2 G2019S,binding,1 µM,100
CS(=O)(=O)N1CCCC(NC(=O)[C@H](CCC2CCCCC2)NC(=O)c2ccc(CNC(=O)c3cnc4ccccn34)cc2)C1 (stereo partly shown),LRRK2 G2019S,"cell-free assay, competition with immobilised ligand",0.1 µM,100
O=C(c1ccc(Nc2ncc(Cl)c(-c3cc4ccccc4s3)n2)cc1)N1CCC(N2CCCC2)CC1,LRRK2 G2019S,"binding, competition with immobilised ligand",1 µM,5.9
CCN1CCN(Cc2ccc(C(=O)Nc3ccc(C)c(Oc4ccc5c(c4)CC(=O)N5)c3)cc2C(F)(F)F)CC1,LRRK2 G2019S,"binding, competition with immobilised ligand",1 µM,100
COc1cnc(Nc2cccc(S(N)(=O)=O)c2)nc1N1CCN(c2ccccc2)CC1,LRRK2,"binding, competition with immobilised ligand",1 µM,80
CN(C)c1nccc(-c2cnn3ncccc23)n1,LRRK2,binding,1 µM,90
c1cncc(-c2cccc(Nc3nccc(NC4CCCCC4)n3)c2)c1,LRRK2 G2019S,"binding, competition with immobilised ligand",10 µM,61
O=C(NCCCN1CCOCC1)c1ccc(Nc2ncc(Cl)c(-c3ccc(Cl)s3)n2)cc1,LRRK2 G2019S,"binding, competition with immobilised ligand",1 µM,10
c1ccc(N2CCN(Cc3nc4ccccc4[nH]3)CC2)nc1,LRRK2,"binding, competition with immobilised ligand",1 µM,99
CN1CCN(c2ccc(Nc3nccc(-c4cccc([N+](=O)[O-])c4)n3)cc2C(F)(F)F)CC1,LRRK2 G2019S,binding,10 µM,49
CNC(=O)[C@@H]1CC[C@@H](n2c(-c3ccc4cnccc4c3)nc3ccc(C(=O)NCc4cccc(C(N)=O)c4)cc32)C1,LRRK2 G2019S,"binding, competition with immobilised ligand",1 µM,100
O=C(c1ccc(Nc2ncc(Cl)c(-c3ccc(Cl)s3)n2)cc1)N1CCC(N2CCCC2)CC1,LRRK2 G2019S,"binding, competition with immobilised ligand",1 µM,1.1
CN(c1nccc(-c2cnn3ncccc23)n1)C1CC1,LRRK2,binding,1 µM,100
COc1ncc2cc3ccccc3nc2c1C#N,LRRK2,"cell-free assay, competition with immobilised ligand",5 µM,100
O=C(c1ccc(Nc2nccc(-c3cc4ccccc4s3)n2)cc1)N1CCC(N2CCCC2)CC1,LRRK2 G2019S,"binding, competition with immobilised ligand",1 µM,16
CCS(=O)(=O)c1cc2cc(C[C@](O)(CC(C)(C)c3ccc(F)cc3C(N)=O)C(F)(F)F)[nH]c2cn1,LRRK2,"cell-free assay, competition with immobilised ligand",1 µM,100
O=C(Nc1c[nH]nc1C(=O)NC1CCNCC1)c1cc(F)cc(F)c1,LRRK2 G2019S,"binding, competition with immobilised ligand",1 µM,93
CN(C)c1nccc(-c2cnc3ncccn23)n1,LRRK2 G2019S,binding,1 µM,71
CS(=O)(=O)NCC[C@H](NC(=O)c1cncc2c1cnn2-c1ccc(F)cc1)c1ccnc(S(C)(=O)=O)c1,LRRK2,"cell-free assay, competition with immobilised ligand",1 µM,86
C[C@H]1CCN(c2nccc(-c3cnn4ncccc34)n2)C1,LRRK2,binding,1 µM,67
O=C(O)[C@@H]1[C@@H](Cn2nnc3ccccc3c2=O)CC[C@H]1C(=O)c1ccc(OCCC2CCOCC2)cc1,LRRK2,"cell-free assay, competition with immobilised ligand",1 µM,100
CN(C)c1ncc(F)c(-c2cnn3ncccc23)n1,LRRK2 G2019S,binding,1 µM,100
O=C(NCCCN1CCOCC1)c1ccc(Nc2nccc(-c3cc4ccccc4s3)n2)cc1,LRRK2,"binding, competition with immobilised ligand",1 µM,63
C[C@@H](c1ccc(-n2cnc3c(N)ncnc32)cc1)N1CCc2nn(C)c(Cc3ccccc3)c2C1=O,LRRK2,"binding, competition with immobilised ligand",0.1 µM,93
Cc1cnc(Nc2ccc(C(=O)N3CCC(N4CCCC4)CC3)cc2)nc1-c1cc2ccccc2s1,LRRK2 G2019S,"binding, competition with immobilised ligand",1 µM,2.8
CC(=O)c1c(NS(C)(=O)=O)c2cc(-c3ccc(Cl)cc3)c(-c3ccc(Cl)cc3Cl)nc2n(C)c1=O,LRRK2,"cell-free assay, competition with immobilised ligand",1 µM,65
O=C(NCC1CCOCC1)c1n[nH]cc1NC(=O)c1c(F)cccc1F,LRRK2,"binding, competition with immobilised ligand",1 µM,76
c1cnn2ncc(-c3ccnc(N4CCC45COC5)n3)c2c1,LRRK2,binding,1 µM,35
CCC(=O)N[C@@H]1CC[C@H](C(=O)N(C)c2ccc(-c3nc4ccccc4o3)cc2)C1,LRRK2 G2019S,"cell-free assay, competition with immobilised ligand",1 µM,100
COc1cnc(Nc2cccc(S(N)(=O)=O)c2)nc1N1CCN(c2ccccc2)C(=O)C1,LRRK2,"binding, competition with immobilised ligand",1 µM,95
